Legend:
[1] = Apparent clearance in human liver microsomes; format: ADME, Microsome; details: read-out: CLH(app)
Rattus norvegicus [2] = experiment: AUC in rat at 5 mg/kg, po; format: ADME, organism-based, Plasma; parameters: dose 5 mg/kg, route oral; details: in vivo
Procedure, shortened: (§1)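 Rat PK. Oral dose 5 mg/kg given in 0.5% methylcellulose. Cmax and AUC are reported as free drug concentrations. Bioavailability is taken relative to a 1 mg/kg intravenous dose.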

[3] = Half life in rat; format: ADME, organism-based; details: in vivo; procedure, shortened: as §1
[4] = Volume of distribution at steady state in rat at 1 mg/kg, iv; format: ADME, organism-based; parameters: dose 1 mg/kg, route intravenous; details: in vivo, read-out: Vdss
Procedure, shortened: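 Rat, single intravenous dose of 1 mg/kg. Steady-state volume of distribution comes from the plasma profile.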

Rattus norvegicus [5] = experiment: Oral bioavailability in rat at 5 mg/kg; format: ADME, organism-based; details: in vivo; procedure, shortened: as §1
[6] = Cmax in rat at 5 mg/kg, po; format: ADME, organism-based; parameters: dose 5 mg/kg, route oral; details: in vivo; procedure, shortened: as §1
[7] = Lipophilicity, log D of the compound; format: physicochemical; details: octanol/water
[8] = Metabolic stability in human liver microsomes assessed as compound remaining after 1 hr; format: ADME, Microsome; details: read-out: Stability
Procedure, shortened: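 Human liver microsomes incubated with compound for 1 h. Read-out is percent of parent remaining.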

Row | SMILES | CLint scaled [1] [L/h/kg] | other results
1 | Nc1ncnc2c1C(=O)N(c1ccc(C3CCN(C(=O)[C@H]4CC[C@@H](O)CC4)CC3)cc1)CCO2 | < 0.48 | 
2 | CC(C)[C@H](CO)NC(=O)C[C@H]1CC[C@H](c2ccc(N3CCOc4ncnc(N)c4C3=O)cc2)CC1 | < 0.48 | 
3 | Nc1ncnc2c1C(=O)N(c1ccc([C@H]3CC[C@H](CC(=O)N4CCCC4)CC3)cc1)CCO2 | 0.9 | 
4 | Nc1ncnc2c1C(=O)N(c1ccc([C@H]3CC[C@H](CC(=O)N4CC[C@@H](O)C4)CC3)cc1)CCO2 | < 0.48 | 
5 | Nc1ncnc2c1C(=O)N(c1ccc([C@H]3CC[C@H](CC(=O)N4CCOCC4)CC3)cc1)CCO2 | < 0.48 | AUC (Rattus norvegicus [2]): 0.838 µg·h/mL; half-life [3]: 2 h; Vd [4]: 1.2 L/kg; F (Rattus norvegicus [5]): 77%; Cmax [6]: 0.425 µg/mL
6 | CN1CCN(C(=O)C[C@H]2CC[C@H](c3ccc(N4CCOc5ncnc(N)c5C4=O)cc3)CC2)CC1=O | 0.54 | 
7 | COC1CCN(C(=O)C[C@H]2CC[C@H](c3ccc(N4CCOc5ncnc(N)c5C4=O)cc3)CC2)CC1 | 6.42 | 
8 | Nc1ncnc2c1C(=O)N(c1ccc([C@H]3CC[C@H](CC(=O)N4CC(O)C4)CC3)cc1)CCO2 | < 0.48 | 
9 | CC(=O)N1CCC(c2ccc(N3CCOc4ncnc(N)c4C3=O)cc2)CC1 | < 0.48 | 
10 | CC(C)C(=O)N1CCC(c2ccc(N3CCOc4ncnc(N)c4C3=O)cc2)CC1 | 0.66 | 
11 | Nc1ncnc2c1C(=O)N(c1ccc(C3CCN(C(=O)C4CCCCC4)CC3)cc1)CCO2 | 2.46 | 
12 | Nc1ncnc2c1C(=O)N(c1ccc(C3CCN(C(=O)C4CCOCC4)CC3)cc1)CCO2 | < 0.48 | 
13 | Nc1ncnc2c1C(=O)N(c1ccc(C3CCN(C(=O)c4cnon4)CC3)cc1)CCO2 | < 0.48 | 
14 | Nc1ncnc2c1C(=O)N(c1ccc(C3CCN(C(=O)c4ccccc4)CC3)cc1)CCO2 | < 0.48 | 
15 | Nc1ncnc2c1C(=O)N(c1ccc(C3CCN(C(=O)c4ccno4)CC3)cc1)CCO2 | 0.78 | 
16 | Nc1ncnc2c1C(=O)N(c1ccc(C3CCN(C(=O)c4ccon4)CC3)cc1)CCO2 | 0.72 | 
17 | N#CC[C@H]1CC[C@H](c2ccc(N3CCOc4ncnc(N)c4C3=O)cc2)CC1 | < 0.48 | AUC (Rattus norvegicus [2]): 0.801 µg·h/mL; half-life [3]: 3.1 h; Vd [4]: 2 L/kg; F (Rattus norvegicus [5]): 85%; Cmax [6]: 0.174 µg/mL
18 | CC(C)(O)C[C@H]1CC[C@H](c2ccc(N3CCOc4ncnc(N)c4C3=O)cc2)CC1 | < 0.48 | AUC (Rattus norvegicus [2]): 1.26 µg·h/mL; half-life [3]: 2.6 h; Vd [4]: 1.3 L/kg; F (Rattus norvegicus [5]): 100%; Cmax [6]: 0.171 µg/mL

Row | SMILES | CLint scaled [1] [L/h/kg] | other results
19 | CC(C)(N)C[C@H]1CC[C@H](c2ccc(N3CCOc4ncnc(N)c4C3=O)cc2)CC1 | 0.72 | 
20 | Cc1noc(C[C@H]2CC[C@H](c3ccc(N4CCOc5ncnc(N)c5C4=O)cc3)CC2)n1 | < 0.48 | logD [7]: 2.3; AUC (Rattus norvegicus [2]): 0.727 µg·h/mL; half-life [3]: 2.7 h; Vd [4]: 1.2 L/kg; F (Rattus norvegicus [5]): 53%; Cmax [6]: 0.118 µg/mL
21 | Cc1nnc(C[C@H]2CC[C@H](c3ccc(N4CCOc5ncnc(N)c5C4=O)cc3)CC2)o1 | < 0.48 | 
22 | Cc1nnc(C[C@H]2CC[C@H](c3ccc(N4CCOc5ncnc(N)c5C4=O)cc3)CC2)s1 | < 0.48 | 
23 | Cc1nnc(C[C@H]2CC[C@H](c3ccc(N4CCOc5ncnc(N)c5C4=O)cc3)CC2)[nH]1 | < 0.48 | 
24 | Cc1nnc(C[C@H]2CC[C@H](c3ccc(N4CCOc5ncnc(N)c5C4=O)cc3)CC2)n1C | < 0.48 | 
25 | Cc1noc(CC[C@H]2CC[C@H](c3ccc(N4CCOc5ncnc(N)c5C4=O)cc3)CC2)n1 | 4.92 | 
26 | Nc1ncnc2c1CN(c1ccc([C@H]3CC[C@H](CCO)CC3)cc1)CCO2 | 0.66 | 
27 | Cc1nc(N)c2c(n1)OCCN(c1ccc([C@H]3CC[C@H](CC(=O)O)CC3)cc1)C2=O | < 0.48 | 
28 | Nc1ccnc2c1C(=O)N(c1ccc([C@H]3CC[C@H](CC(=O)O)CC3)cc1)CCO2 | 0.504 | 
29 | Nc1ncnc2c1C(=O)N(c1ccc([C@H]3CC[C@H](CCC(=O)O)CC3)cc1)CCO2 | < 0.48 | 
30 | CN(CC(=O)O)C(=O)C[C@H]1CC[C@H](c2ccc(N3CCOc4ncnc(N)c4C3=O)cc2)CC1 | < 0.48 | 
31 | Nc1ncnc2c1C(=O)N(c1ccc([C@H]3CC[C@H](Cc4nnn[nH]4)CC3)cc1)CCO2 | < 0.48 | 
32 | NC(=O)C[C@H]1CC[C@H](c2ccc(N3CCOc4ncnc(N)c4C3=O)cc2)CC1 | < 0.48 | AUC (Rattus norvegicus [2]): 0.81 µg·h/mL; half-life [3]: 4.3 h; Vd [4]: 1.6 L/kg; F (Rattus norvegicus [5]): 88%; Cmax [6]: 0.273 µg/mL
33 | CCNC(=O)C[C@H]1CC[C@H](c2ccc(N3CCOc4ncnc(N)c4C3=O)cc2)CC1 | < 0.48 | 
34 | Nc1ncnc2c1C(=O)N(c1ccc([C@H]3CC[C@H](CC(=O)NC4CCCC4)CC3)cc1)CCO2 | 2.34 | 
35 | Nc1ncnc2c1C(=O)N(c1ccc([C@H]3CC[C@H](CC(=O)O)CC3)cc1)CCO2 [PF-04620110] | < 0.48 | remaining at 1 h [8]: 93%; AUC (Rattus norvegicus [2]): 0.565 µg·h/mL; half-life [3]: 7.3 h; Vd [4]: 1.8 L/kg; Cmax [6]: 0.225 µg/mL

Source: ChEMBL document CHEMBL2412975 (Bioorg Med Chem, 2013)
